Converted amounts (≈) assume the structure as drawn. “And” between values parts separate entries of the source, which are not always exact repeats. Equal entries are not always repeated.
Legend:
Assay type in all cases: functional
[1] = tested on: Staphylococcus aureus; test: Antibacterial activity against Staphylococcus aureus MTCC 1430 by serial dilution method; parameters: -logMIC: scale not given here
Summary of the method: (§1)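 Tube serial dilution in 1 ml sterile double strength nutrient broth I.P., test range […] per ml. Inoculum: […] of a saline suspension at 10⁵ cfu/ml from a fresh 24-h culture, grown in double strength nutrient broth at 37 ± 1 °C. […] Exact MIC refined by further dilution of the stock.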

[2] = tested on: Bacillus subtilis; test: Antibacterial activity against Bacillus subtilis MTCC 2423 by serial dilution method; parameters: -logMIC: unit not given here; summary of the method: as §1
[3] = tested on: Escherichia coli; test: Antibacterial activity against Escherichia coli MTCC 739 by serial dilution method; parameters: -logMIC: scale not given here; summary of the method: as §1
[4] = tested on: Candida albicans; test: Antifungal activity against Candida albicans MTCC 227 by serial dilution method; parameters: -logMIC: unit not given here
[5] = tested on: Aspergillus niger; test: Antifungal activity against Aspergillus niger MTCC 2425 by serial dilution method; parameters: -logMIC: scale not given here
[6] = Staphylococcus aureus, MTCC 1430, read-out: MIC
[7] = Bacillus subtilis, MTCC 2423, read-out: MIC
[8] = Escherichia coli, MTCC 739, read-out: MIC
[9] = Candida albicans, MTCC 227, read-out: MIC
[10] = Aspergillus niger, MTCC 2425, read-out: MIC

Compound | MIC [1, 6] [µg/mL] | MIC [2, 7] [µg/mL] | MIC [3, 8] [µg/mL] | MIC [4, 9] [µg/mL] | MIC [5, 10] [µg/mL] | MIC [1] [µg/mL] | MIC [2] [µg/mL] | MIC [3] [µg/mL] | MIC [4] [µg/mL] | MIC [5] [µg/mL] | -logMIC [1] | -logMIC [2] | -logMIC [3] | -logMIC [4] | -logMIC [5]
COc1ccc(C(=O)Nc2cccc(Cl)c2)cc1OC | 20 (≈ 68.6 µM) | 12 (≈ 41.1 µM) | 17 (≈ 58.3 µM) | 15 (≈ 51.4 µM) | 14 (≈ 48 µM) | – | – | – | – | – | 1.17 | 1.39 | 1.23 | 1.29 | 1.32
COc1ccc(C(=O)NCCO)cc1OC | 21 (≈ 93.2 µM) | 15 (≈ 66.6 µM) | 19 (≈ 84.4 µM) | 11.5 (≈ 51.1 µM) | 11.5 (≈ 51.1 µM) | – | – | – | – | – | 1.04 | 1.18 | 1.08 | 1.29 | 1.29
COc1ccc(C(=O)OCc2ccccc2)cc1OC | 21.5 (≈ 79 µM) | 12.5 (≈ 45.9 µM) | 18 (≈ 66.1 µM) | 13.5 (≈ 49.6 µM) | 14 (≈ 51.4 µM) | – | – | – | – | – | 1.1 | 1.34 | 1.18 | 1.3 | 1.29
CCOC(=O)c1ccc(OC)c(OC)c1 | 22 (≈ 105 µM) | 16 (≈ 76.1 µM) | 20 (≈ 95.1 µM) | 12 (≈ 57.1 µM) | 12 (≈ 57.1 µM) | – | – | – | – | – | 0.98 | 1.12 | 1.02 | 1.23 | 1.23
COc1ccc(C(=O)NN)cc1OC | 23 (≈ 117 µM) | 14 (≈ 71.4 µM) | 23 (≈ 117 µM) | 14 (≈ 71.4 µM) | 15 (≈ 76.5 µM) | – | – | – | – | – | 0.93 | 1.15 | 0.93 | 1.15 | 1.12
COc1ccc(C(=O)NCc2ccccc2)cc1OC | 19 (≈ 70 µM) | 13 (≈ 47.9 µM) | 19 (≈ 70 µM) | 13 (≈ 47.9 µM) | 12 (≈ 44.2 µM) | – | – | – | – | – | 1.15 | 1.32 | 1.15 | 1.32 | 1.36
CCCOC(=O)c1ccc(OC)c(OC)c1 | 24 (≈ 107 µM) | 14 (≈ 62.4 µM) | 12.5 (≈ 55.7 µM) | 18 (≈ 80.3 µM) | 14 (≈ 62.4 µM) | – | – | – | – | – | 0.98 | 1.2 | 1.25 | 1.1 | 1.2
CCCCOC(=O)c1ccc(OC)c(OC)c1 | 19 (≈ 79.7 µM) | 15 (≈ 63 µM) | 19 (≈ 79.7 µM) | 15 (≈ 63 µM) | 17 (≈ 71.3 µM) | – | – | – | – | – | 1.1 | 1.2 | 1.1 | 1.2 | 1.15
COc1ccc(C(=O)OCC(C)C)cc1OC | 20 (≈ 83.9 µM) | 14 (≈ 58.8 µM) | 16 (≈ 67.1 µM) | 13.5 (≈ 56.7 µM) | 12.5 (≈ 52.5 µM) | 19 (≈ 79.7 µM) | 16 (≈ 67.1 µM) | 19 (≈ 79.7 µM) | 11 (≈ 46.2 µM) | 16 (≈ 67.1 µM) | 1.08 and 1.1 | 1.23 and 1.17 | 1.17 and 1.1 | 1.25 and 1.34 | 1.28 and 1.17

Now from value to molecule, other results behind:

MIC [1, 6] [µg/mL] | MIC [2, 7] [µg/mL] | MIC [3, 8] [µg/mL] | MIC [4, 9] [µg/mL] | MIC [5, 10] [µg/mL] | MIC [1] [µg/mL] | MIC [2] [µg/mL] | MIC [3] [µg/mL] | MIC [4] [µg/mL] | MIC [5] [µg/mL] | Compound | -logMIC [1] | -logMIC [2] | -logMIC [3] | -logMIC [4] | -logMIC [5]
17 (≈ 81.2 µM) | 13 (≈ 62.1 µM) | 15 (≈ 71.7 µM) | 10 (≈ 47.8 µM) | 10 (≈ 47.8 µM) | – | – | – | – | – | COc1ccc(C(=O)N(C)C)cc1OC | 1.08 | 1.21 | 1.15 | 1.31 | 1.31
16.5 (≈ 62 µM) | 12.5 (≈ 46.9 µM) | 16 (≈ 60.1 µM) | 13 (≈ 48.8 µM) | 14 (≈ 52.6 µM) | – | – | – | – | – | CCCCCCOC(=O)c1ccc(OC)c(OC)c1 | 1.2 | 1.33 | 1.22 | 1.3 | 1.28
19 (≈ 65.1 µM) | 15 (≈ 51.4 µM) | 12 (≈ 41.1 µM) | 13.5 (≈ 46.3 µM) | 14.5 (≈ 49.7 µM) | – | – | – | – | – | COc1ccc(C(=O)Nc2ccc(Cl)cc2)cc1OC | 1.19 | 1.28 | 1.39 | 1.34 | 1.3
11 (≈ 35.6 µM) | 9 (≈ 29.1 µM) | 8.5 (≈ 27.5 µM) | 13.5 (≈ 43.6 µM) | 14 (≈ 45.3 µM) | – | – | – | – | – | COc1ccc(C(=O)Oc2cccc3cccnc23)cc1OC | 1.45 | 1.53 | 1.56 | 1.35 | 1.34
16.5 (≈ 61.3 µM) | 12.5 (≈ 46.4 µM) | 16.5 (≈ 61.3 µM) | 12.5 (≈ 46.4 µM) | 12 (≈ 44.6 µM) | – | – | – | – | – | COc1ccc(C(=O)N(CCO)CCO)cc1OC | 1.21 | 1.31 | 1.21 | 1.31 | 1.36
15 (≈ 51.4 µM) | 12 (≈ 41.1 µM) | 17 (≈ 58.3 µM) | 13.5 (≈ 46.3 µM) | 13.5 (≈ 46.3 µM) | – | – | – | – | – | COc1ccc(C(=O)Nc2ccccc2Cl)cc1OC | 1.28 | 1.39 | 1.23 | 1.34 | 1.34
17 (≈ 62.7 µM) | 15 (≈ 55.3 µM) | 18.5 (≈ 68.2 µM) | 13 (≈ 47.9 µM) | 11 (≈ 40.5 µM) | – | – | – | – | – | COc1ccc(C(=O)Nc2ccccc2C)cc1OC | 1.2 | 1.26 | 1.16 | 1.31 | 1.4
